# Fewer inactive variants are shown than the library holds.
# B1: tRNA (parent)
# chain: GUUCCGUUGGCGUAAUGGUAACGCGUCUCCCUCCUAAGGAGAAGACUGCGGGUUCGAGUCCCGUACGGAACG
# Variants of: B1
# Test: yeast fitness relative to wild type (ratio to wild type); higher = fitter; tRNA-Arg(CCU), competitive growth, 37 C, YPD
# In short: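 Start and end populations of a pooled competition were compared by 100-nucleotide paired-end sequencing of gene amplicons. The Saccharomyces cerevisiae strains carried tRNA-Arg(CCU) gene variants at the native genomic locus, synthesised with a 3% per-site mutation rate at 69 sites, and competed in YPD at 37°C for 24 hours in six parallel replicates. Darwinian fitness relative to wild type was based on the change in genotype frequencies. Genotypes required ≥ 100 starting reads, and estimates < 0.5 were set to 0.5.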
row,Variant,yeast fitness
1,C31U C33U A42C C49U,≤ 0.5
2,C31U A45C U47C A70U,≤ 0.5
3,C31U A57C G58A A69G,0.554
4,C31U C33G C49A G51A,0.563
5,C31G C34U C46U G56A,≤ 0.5
6,C31U C33A C46A,0.596
7,C31U G63A,1.14
8,C31U G44A C46U,0.629
9,C31G G48A U59C,0.793
10,C31U U35A A37G A40C U47C U64G,0.512
11,C31U C46A A69C,0.757
12,C31U C46U G51A A65C,0.643
13,C31G C49G C62U G67C,≤ 0.5
14,C31U A42C G67A,0.628
15,C31G C34U G38A,0.53
16,C31G U32A C49U C62A,≤ 0.5
17,C31G A40G C46A C55G,0.578
18,C31U A40C A65C,0.817
19,C31U U35C,0.851
20,C31G A42U C66U,0.767
21,C31G C49U,0.92
22,C31G C49A,0.734
23,C31G A37U G56C,≤ 0.5
24,C31U C33A,0.585

row,Variant,yeast fitness
1,C31U G67A,0.97
2,C31U G67U,0.952
3,C31U A37C A43U G50C A57G,0.586
4,C31U C46G G50U C61U,≤ 0.5
5,C31U A40U U59C A70U,≤ 0.5
6,C31G C46G,1.04
7,C31U A43C,1.17
8,C31U A43U,1.11
9,C31U C60G G67A,≤ 0.5
10,C31G U47G C49G C60U C62G,≤ 0.5
11,C31U G58A,0.965
12,C31G G39A A70G,0.553
13,C31U G44A A45U A57G,0.537
14,C31U C55G U59A,≤ 0.5
15,C31U A45U C46G,0.94
16,C31U U32A U35C,0.593
17,C31U A36G A45U,0.593
18,C31U A40G,0.786
19,C31U A40U,0.975
20,C31U A40C,0.937
21,C31G U32A G56C,0.6
22,C31G C34U C55U G58A C61U,0.586
23,C31U G63A A69C,0.748
24,C31U C34A A40G,≤ 0.5

row,Variant,yeast fitness
1,C31U C49U C60A G63C,≤ 0.5
2,C31G G58C G67C,0.533
3,C31G G63C,0.614
4,C31U C33A C62U,≤ 0.5
5,C31U U32A,0.661
6,C31U U32G,0.662
7,C31U A57G,1.06
8,C31U A57U,0.619
9,C31U C49U C61G,0.638
10,C31G A40U A45U C62A,0.591
11,C31U A37G C62G,0.517
12,C31U G44A A45U U47C,0.607
13,C31G C33A C49U U54G A65U,0.597
14,C31U U35C A40G,≤ 0.5
15,C31U A43U G48A U53A,0.587
16,C31U A40G C61G,≤ 0.5
17,C31G C61U G68A,≤ 0.5
18,C31U C49U,1.04
19,C31G A45C C60A G63A,≤ 0.5
20,C31U G39A A57C,≤ 0.5
21,C31U U35C U47A,≤ 0.5
22,C31U A45G,0.932
23,C31G C46G C61G,≤ 0.5
24,C31G A45U C55U C62U,0.564

row,Variant,yeast fitness
1,C31U A37C U64A,≤ 0.5
2,C31G C34G,0.629
3,C31G C34U A40C G63C,≤ 0.5
4,C31G C34U A42U,0.612
5,C31U U47A C61U A70C,≤ 0.5
6,C31G G56A U59C A65C A70G,≤ 0.5
7,C31U A40G U54C A70U,0.527
8,C31G C33G C34U G68A,0.603
9,C31G A37G C62U G63C,0.54
10,C31U,0.986
11,C31G G44C U53C A65U,≤ 0.5
12,C31G G44C A69C,0.611
13,C31G G52C,0.531
14,C31G G52A,0.755
15,C31G C34U C46U G56A G63A,≤ 0.5
16,C31G A69G,1.02
17,C31U A43U G48A A57U G67C,≤ 0.5
18,C31G G41C G50C,0.533
19,C31G C60G C62U G68A,≤ 0.5
20,C31G G67A,0.859
21,C31G G67C,0.888
22,C31U U47G G58C C62U,0.552
23,C31U A42C G44A A45U,0.55
24,C31U G58A C66U,0.73

row,Variant,yeast fitness
1,C31G A37U A42U,0.56
2,C31U A40U A70U,0.7
3,C31U U59A G63A,0.683
4,C31G A43U,0.984
5,C31G A45C,0.864
6,C31G A45U,0.987
7,C31U C34A A45U C61U,≤ 0.5
8,C31U C33A G50A A65G,≤ 0.5
9,C31U G52C,0.661
10,C31G A37U C55G A57C,0.541
11,C31G U32A U53G,0.646
12,C31U U32C C34U A57C,≤ 0.5
13,C31G A42G C49G,≤ 0.5
14,C31G A37G,0.79
15,C31U A43G C66U,0.724
16,C31G C33U A37C A70U,≤ 0.5
17,C31G C62U A65G,0.71
18,C31G A36U C46U A65C,0.74
19,C31G C62A A70C,0.54
20,C31U A65U G68U,0.699
21,C31G A36U G41A A45C,≤ 0.5
22,C31U A42U,0.957
23,C31U G68U A69U,0.615
24,C31U C33G C61A,0.65

row,Variant,yeast fitness
1,C31U C34A A40G U59A,0.566
2,C31U A45U G56C,≤ 0.5
3,C31G C49U G50C A69U,≤ 0.5
4,C31G C55G U64C,≤ 0.5
5,C31U C61U C66A,≤ 0.5
6,C31G C46U C49U G56C,≤ 0.5
7,C31U C49G C60A,≤ 0.5
8,C31U G41A,0.959
9,C31G G50A,0.837
10,C31G G50C,0.738
11,C31U A40G A42C G44A A45U,≤ 0.5
12,C31U A40C C46G,0.744
13,C31G G52A U59A,≤ 0.5
14,C31U A45U A69U,1
15,C31G C34U A57U,0.561
16,C31U G44C,0.826
17,C31G C61U G67A,≤ 0.5
18,C31U G48A G56U A65G,≤ 0.5
19,C31G C33A,0.678
20,C31G U35A,0.659
21,C31G U32C G39C,0.507
22,C31U C49U C66A G67A,≤ 0.5
23,C31U U32A C61U,0.627
24,C31U C46G A69U,0.731

row,Variant,yeast fitness
1,C31G C62U,1.07
2,C31G C46G C61G A69U,≤ 0.5
3,C31G G51A U59A,≤ 0.5
4,C31G G56C,0.632
5,C31U A42G G50A,0.629
6,C31U A69G,0.924
7,C31U A69U,0.999
8,C31G A37C G50A A65C,≤ 0.5
9,U32A A36C C60G,≤ 0.5
10,C31U G38C G51A G56A,0.543
11,C31G C33G C49U C60G C66A,≤ 0.5
12,C31U C60A A69U,0.506
13,C31U A37G A45C A70C,≤ 0.5
14,C31G A42G A65U G67C,≤ 0.5
15,C31U C49G G52A C62U,≤ 0.5
16,C31U A37C A43U G50C A69U,≤ 0.5
17,C31U C46A G58C,0.645
18,C31G A40G C46A U54C C55G,≤ 0.5
19,C31U U32A U35C A65G,≤ 0.5
20,C31U G52C A57C,≤ 0.5
21,C31U C33G A65C G68A A69U,≤ 0.5
22,C31G G38A U54A,≤ 0.5
23,C31U U32G C33G,0.591

# — the RNAGym collection of RNA variant scans (doi:10.1126/science.aae0568)
